Laboratory results: ChEMBL document CHEMBL3739318, “Orally Bioavailable Metal Chelators and Radical Scavengers: Multifunctional Antioxidants for the Coadjutant Treatment of Neurodegenerative Diseases” (J Med Chem, 2015)
The source made the active and inactive calls. The calls are words filed in the database; no cut-off is given here.

Legend:
ARPE-19 [1] = test: Antioxidant activity in human ARPE19 cells assessed as reduction of xanthine oxidase-mediated superoxide generation preincubated for 1 hr followed by xanthine oxidase challenge for 1 hr by MitoSOX staining-based fluorescence analysis; assay type: functional, cell-based
Outline: (§1)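 Cells washed with PBS, then preincubated 1 h at 37 °C in serum-free medium with 1, 10, 100 or 1000 μM compound, or SOD 25 μg/mL as reference. Xanthine oxidase added (25 mU/mL; ~100 μM superoxide) for 1 h more. After a PBS wash, cells stained with MitoSOX Red (5 μM) for 2 h. Fluorescence read at Ex/Em 510/580 nm.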

SH-SY5Y [2] = test: Cytotoxicity against human SH-SY5Y cells assessed as reduction in cell viability at 1 mM after 2 hrs by MTS assay; assay type: cell-based; details: 1000 µM
Outline: (§2)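 ARPE-19 grown in DMEM + 4% FBS and SH-SY5Y in EMEM/F12 + 10% FBS, at 37 °C, 5% CO2. Plated at 1 × 10^4 cells/well. Exposed 2 h to 1 mM compound (0.16% DMSO) without oxidant. Viability by MTS. Mean ± SEM, n = 4, ANOVA versus blank control.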

[3] = Cytotoxicity against human ARPE19 cells assessed as reduction in cell viability at 1 mM after 2 hrs by MTS assay; assay type: cell-based; details: arpe-19, 2 h, 1000 µM; outline: as §2
SH-SY5Y [4] = test: Neuroprotective activity against Fenton reagent-induced ROS generation in human SH-SY5Y cells assessed as increase in GSH level at 1 mM after 2 hrs by DTNB method; assay type: functional, cell-based
Outline: (§3)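 Cells grown in 60 or 150 mm dishes and exposed 2 h to Fenton reagent (1 mM H2O2 + 1 mM Fe2+) with or without 1 mM compound in 0.16% DMSO. Intracellular glutathione then measured. Mean ± SEM, n = 6. ANOVA.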

ARPE-19 [5] = test: Neuroprotective activity against Fenton reagent-induced hydroxy radical-stimulated cytotoxicity in human ARPE19 cells assessed as cell survival at 1 to 1000 uM preincubated for 1 hr followed by Fenton reagent challenge for 2 hrs by fluorescence-based LIVE/DEAD viability/cytotoxicity assay; assay type: functional
Outline: (§4)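 After a PBS wash, cells preincubated 1 h at 37 °C in serum-free medium with 1–1000 μM compound. Fenton reagent (Fe2+/H2O2, 100 μM final) then added for 2 h. Stained 15 min at 37 °C with calcein AM 8 μM and EthD-1 16 μM. Fluorescence read at 494/517 and 528/617 nm. % live cells calculated from blank-corrected single-dye controls; dead-cell control 70% ethanol. Mean ± SEM, n = 6.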

SH-SY5Y [6] = test: Neuroprotective activity against Fenton reagent-induced hydroxy radical-stimulated cytotoxicity in human SH-SY5Y cells assessed as cell survival at 1 to 1000 uM preincubated for 1 hr followed by Fenton reagent challenge for 2 hrs by fluorescence-based LIVE/DEAD viability/cytotoxicity assay; assay type: functional; outline: as §4
ARPE-19 [7] = test: Neuroprotective activity against Fenton reagent-induced ROS generation in human ARPE19 cells assessed as increase in GSH level at 1 mM after 2 hrs by DTNB method; assay type: functional, cell-based; outline: as §3
SH-SY5Y [8] = test: Neuroprotective activity against Fenton reagent-induced ROS generation-stimulated cytotoxicity in human SH-SY5Y cells assessed as cell viability at 1 mM after 2 hrs by MTS assay; assay type: functional, cell-based
Outline: (§5)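 Cells in 96-well format exposed 2 h to Fenton reagent (1 mM H2O2 + 1 mM Fe2+) with or without 1 mM compound in 0.16% DMSO. Viability by MTS assay, normalized to untreated cells without Fenton reagent (100%). Mean ± SEM, n = 4. ANOVA.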

SH-SY5Y [9] = test: Antioxidant activity in human SH-SY5Y cells assessed as reduction of xanthine oxidase-mediated superoxide generation preincubated for 1 hr followed by xanthine oxidase challenge for 1 hr by MitoSOX staining-based fluorescence analysis; assay type: functional, cell-based; outline: as §1
ARPE-19 [10] = test: Neuroprotective activity against Fenton reagent-induced ROS generation-stimulated cytotoxicity in human ARPE19 cells assessed as cell viability at 1 mM after 2 hrs by MTS assay; assay type: functional, cell-based; outline: as §5
[11] = Metal chelating activity assessed as stoichiometric ratio of compound to Mg2+ ion at 0.1 to 0.5 mM of compound and metal ion mixture after 45 mins by spectrophotometric analysis; assay type: physicochemical; details: 0.75 h, 500 µM
Outline: (§6)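 Job continuous-variation method at 23 °C. Compound dissolved in acetonitrile, then diluted to 0.1 mM stock in 1 mM acetate pH 6.5. Compound + ion at constant total 0.1–0.5 mM with varied mole fraction. After 45 min equilibration, UV absorbance scanned 210–310 nm. Stoichiometry taken from the intersection of lines. Mean ± SD, n = 3.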

[12] = Metal chelating activity assessed as stoichiometric ratio of compound to Cu+ ion at 0.1 to 0.5 mM of compound and metal ion mixture after 45 mins by spectrophotometric analysis; assay type: physicochemical; details: 0.75 h, 500 µM; outline: as §6
[13] = Metal chelating activity assessed as stoichiometric ratio of compound to Fe2+ ion at 0.1 to 0.5 mM of compound and metal ion mixture after 45 mins by spectrophotometric analysis; assay type: physicochemical; details: 0.75 h, 500 µM; outline: as §6
[14] = Metal chelating activity assessed as stoichiometric ratio of compound to Mn2+ ion at 0.1 to 0.5 mM of compound and metal ion mixture after 45 mins by spectrophotometric analysis; assay type: physicochemical; details: 0.75 h, 500 µM; outline: as §6
[15] = Metal chelating activity assessed as stoichiometric ratio of compound to Cu2+ ion at 0.1 to 0.5 mM of compound and metal ion mixture after 45 mins by spectrophotometric analysis; assay type: physicochemical; details: 0.75 h, 500 µM; outline: as §6
[16] = Metal chelating activity assessed as stoichiometric ratio of compound to Ca2+ ion at 0.1 to 0.5 mM of compound and metal ion mixture after 45 mins by spectrophotometric analysis; assay type: physicochemical; details: 0.75 h, 500 µM; outline: as §6
[17] = Metal chelating activity assessed as stoichiometric ratio of compound to Fe3+ ion at 0.1 to 0.5 mM of compound and metal ion mixture after 45 mins by spectrophotometric analysis; assay type: physicochemical; details: 0.75 h, 500 µM; outline: as §6
[18] = Metal chelating activity assessed as stoichiometric ratio of compound to Zn2+ ion at 0.1 to 0.5 mM of compound and metal ion mixture after 45 mins by spectrophotometric analysis; assay type: physicochemical; details: 0.75 h, 500 µM; outline: as §6
[19] = Drug uptake in lens of C57BL/6 mouse assessed per mg of protein at 80 mg/kg, po administered everyday for 14 days by HPLC-MS analysis; assay type: ADME, organism-based, Lens of camera-type eye; details: in vivo, 336 h
Outline: (§7)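 C57BL/6 mice fed chow containing 0.05% compound (~80 mg/kg/day average) for 14 days. Perfused with PBS; brain, lens and neural retina homogenized in ice-cold 10 mM acetate pH 4 with internal standard. Extracted with TCA precipitation and chloroform. Analyzed by reverse-phase C18 HPLC.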

[20] = Drug uptake in neural retina of C57BL/6 mouse assessed per mg of protein at 80 mg/kg, po administered everyday for 14 days by HPLC-MS analysis; assay type: ADME, organism-based; details: in vivo, 336 h; outline: as §7

Row | Ratio [11] | Ratio [12] | Ratio [13] | Ratio [14] | Ratio [15] | Ratio [16] | Ratio [17] | Ratio [18] | Drug uptake [19] | Drug uptake [20] | SMILES | Activity (ARPE-19 [1]) | Activity (SH-SY5Y [2]) | Activity [3] | Activity (SH-SY5Y [4]) | Activity (ARPE-19 [5]) | Activity (SH-SY5Y [6]) | Activity (ARPE-19 [7]) | Activity (SH-SY5Y [8]) | Activity (SH-SY5Y [9]) | Activity (ARPE-19 [10])
1 |  |  |  |  |  |  |  |  |  |  | Oc1c(I)cc(Cl)c2cccnc12 [CLIOQUINOL] | Dose-dependent effect | 20% | 30% | Active | Dose-dependent effect | Dose-dependent effect | Active | Active | Dose-dependent effect | Active
2 | 0 | 2.01 | 2.06 | 1.98 | 2.28 | 0 | 2.01 | 1.87 |  |  | O=C1CCC(=O)N1c1ncccn1 |  | Non-toxic | Non-toxic | Active |  |  | Active | Active |  | Active
3 |  |  |  |  |  |  |  |  |  |  | Oc1cnc(N2CCCC2)nc1 |  | Non-toxic | Non-toxic | Active |  |  | Active | Active |  | Active
4 | 0 | 1.86 | 1.85 | 1.91 | 1.75 | 0 | 1.92 | 1.99 | Active | Active | O=C1CCCC(=O)N1c1ncc(O)cn1 |  | Non-toxic | Non-toxic | Active |  |  | Active | Active |  | Active
5 | 0 | 1.9 | 1.96 | 1.95 | 1.96 | 0 | 2.08 | 2.06 |  |  | COc1cc(OC)nc(N2C(=O)CCCC2=O)n1 |  | Non-toxic | Non-toxic | Active |  |  | Active | Active |  | Active
6 | 0 | 2.01 | 2.06 | 2.14 | 2.28 | 0 | 2.01 | 1.87 | Active | Active | O=C1CCC(=O)N1c1ncc(O)cn1 | Dose-dependent effect | Non-toxic | Non-toxic | Active | Dose-dependent effect | Dose-dependent effect | Active | Active | Dose-dependent effect | Active
7 | 0 | 1.92 | 2.02 | 2.04 | 2.01 | 0 | 2.05 | 2.07 |  |  | COc1cc(OC)nc(N2C(=O)CCC2=O)n1 |  | Non-toxic | Non-toxic | Active |  |  | Active | Active |  | Active
8 |  |  |  |  |  |  |  |  |  |  | c1cnc(N2CCCCC2)nc1 |  | Non-toxic | Non-toxic | Active |  |  | Active | inactive |  | inactive
9 |  |  |  |  |  |  |  |  |  |  | Oc1cnc(N2CCCCC2)nc1 |  | Non-toxic | Non-toxic | Active |  |  | Active | Active |  | Active
10 |  |  |  |  |  |  |  |  |  |  | COc1cc(OC)nc(N2CCCCC2)n1 |  | Non-toxic | Non-toxic | Active |  |  | Active | inactive |  | inactive
11 |  |  |  |  |  |  |  |  |  |  | COc1nc(N2CCCC2)nc(OC)c1O |  | Non-toxic | Non-toxic | Active |  |  | Active | Active |  | Active
12 |  |  |  |  |  |  |  |  |  |  | Cc1c(C)c2c(c(C)c1O)CCC(C)(C(=O)O)O2 (stereo not given) [TROLOX] | Dose-dependent effect | Non-toxic | Non-toxic | Active | Dose-dependent effect | Dose-dependent effect | Active | Active | Dose-dependent effect | Active
13 |  |  |  |  |  |  |  |  |  |  | c1cnc(N2CCCC2)nc1 |  | Non-toxic | Non-toxic | Active | inactive | inactive | Active | inactive |  | inactive
14 |  |  |  |  |  |  |  |  |  |  | COc1cc(OC)nc(N2CCCC2)n1 |  | Non-toxic | Non-toxic | Active | inactive | inactive | Active | inactive |  | inactive
15 | 0 | 1.9 | 2.13 | 1.83 | 2.01 | 0 | 1.8 | 2.17 |  |  | O=C1CCCC(=O)N1c1ncccn1 |  | Non-toxic | Non-toxic | Active |  |  | Active | Active |  | Active
16 |  |  |  |  |  |  |  |  |  |  | COc1nc(N2CCCCC2)nc(OC)c1O |  | Non-toxic | Non-toxic | Active |  |  | Active | Active |  | Active
17 | 0 | 1.97 | 1.97 | 2.12 | 1.86 | 0 | 1.82 | 2.09 | Active | Active | COc1nc(N2C(=O)CCCC2=O)nc(OC)c1O |  | Non-toxic | Non-toxic | Active |  |  | Active | Active |  | Active
